Bioassay records: PubChem BioAssay, The Scripps Research Institute Molecular Screening Center
TCR-CD3 inh: human TCR-CD3 binding inhibition | TAMRA-labeled TCR probe fluorescence, biochemical | inhibition, % at 9.4 µM | 360,000 compounds, 0.37% hits; in the data active means inhibition above about 19%;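 further: recombinant mutant TCR 2C K166C tagged with TAMRA read by polarization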
SIAE primary: human SIAE inhibition, primary screen; Q9HAT2; SIAE FP-Rh probe binding, fluorescence polarization; inhibition, % at 9.66 µM; 370,000 compounds, 0.69% hits;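 active means inhibition above a cutoff: mean of compounds within the control limits plus 3 SD of those, cut at about 17% in these data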
ABHD4 inh: ABHD4 (mouse) inhibition, primary FP screen; inhibition, % at 8.92 µM; AID 720543; 370,000 compounds, 0.54% hits; purified mABHD4, FP-Rh probe fluorescence polarization; Q8VD66;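 active means inhibition exceeding the mean over every tested compound plus 3 SD, cut at about 30% in these data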
Target sequence (Q8VD66 whole entry, looked up): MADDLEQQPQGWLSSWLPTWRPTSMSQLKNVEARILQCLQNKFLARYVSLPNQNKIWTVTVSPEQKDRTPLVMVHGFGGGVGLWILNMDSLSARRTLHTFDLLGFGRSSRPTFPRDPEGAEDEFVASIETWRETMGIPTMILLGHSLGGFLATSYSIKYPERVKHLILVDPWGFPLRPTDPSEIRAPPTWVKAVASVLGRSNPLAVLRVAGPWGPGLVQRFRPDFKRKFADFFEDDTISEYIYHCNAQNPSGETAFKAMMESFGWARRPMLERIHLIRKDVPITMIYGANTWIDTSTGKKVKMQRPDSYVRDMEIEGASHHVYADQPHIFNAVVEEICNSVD
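assay system = mABHD4 protein | compound dosing = single nominal dose of 8.92 µM, 0.89% DMSO final | read-out basis = percent inhibition of probe binding, normalized to plate controls | schedule = Enzyme–compound pre-incubation 45 min, then probe 60 min, both 25 °C | detection = fluorescence polarization, excitation 525 nm, emission 598 nm, BODIPY TMR filters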
pPAFAH FP inh: pPAFAH (human) enzyme inhibition; recombinant pPAFAH, FP-rhodamine probe fluorescence polarization; Q13093; 330,000 compounds, 1.5% hits; inhibition, % at 3.39 µM;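 active means inhibition above the mean inhibition across the screen plus 3 SD, cut at about 25% in these data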;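 further: inhibitors block binding of the rhodamine activity-based probe so polarization drops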
HTRA1 inhibitor: blocks human HTRA1 serine peptidase. Q92743. recombinant HTRA1, FP-rhodamine activity-based probe, fluorescence polarization. inhibition, % at 5.96 µM. 340,000 compounds, 0.5% hits; in the data active means inhibition above about 36%
HTRA1 conf: HTRA1 (human) inhibition, confirmation | inhibition, % at 5.96 µM | recombinant HTRA1, FP-rhodamine activity-based probe, fluorescence polarization | shares compounds with HTRA1 inhibitor | 1,600 compounds, 66% hits;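 active means mean inhibition over three repeats above a set limit taken from the earlier primary screen, cut at about 37% in these data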;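 further: inhibitors block probe binding so polarization drops and inhibition rises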
Each line names hits and unclear results; the compound was inactive in the other large screens (follow-up assays come after a bar, where shown). An excerpt weighted towards active compounds, which were near 2.3% of everything screened.

Cn1nccc1C(=O)N/N=C/c1c(O)ccc2ccccc12	HTRA1 inhibitor 54.6 | HTRA1 conf 54.2
COC(=O)c1cccc(NC(=O)Cc2coc3cc(OC)ccc23)c1	none
CCCCn1nnnc1C(c1cc2ccccc2o1)N1CCN(c2ncccc2C#N)CC1 (stereo not drawn)	none (no result: pPAFAH FP inh, HTRA1 inhibitor)
COc1cccc(CNc2ccc(N3CCCCC3)cc2)c1OC	HTRA1 inhibitor 59.5 | HTRA1 conf inactive
COc1ccc(C(C(=O)c2ccccc2)c2ccccc2)cc1 (stereo not drawn)	none (no result: pPAFAH FP inh, HTRA1 inhibitor)
CCc1nc2ccc(C(=O)Nc3cccc(OCC(=O)N(C)C)c3)cn2c1N(C=O)Cc1ccc(OC)cc1	none (no result: pPAFAH FP inh, HTRA1 inhibitor)
COc1ccc(N=C2NC(=O)/C(=C\C=C\c3ccco3)S2)cc1	HTRA1 inhibitor 38.4 (no result: pPAFAH FP inh) | HTRA1 conf inactive
CCn1c(=O)c2cc(C(=O)N3CCN(C)CC3)sc2c2ccccc21	none
N#CC1=C(N)Oc2c(ccc3cccnc23)C1c1ccccc1 (stereo not drawn)	HTRA1 inhibitor 41.2 | HTRA1 conf inactive
C/C(=N\Nc1nc(-c2cc(C)ccc2C)cs1)c1cc2c(ccc3ccccc32)oc1=O	HTRA1 inhibitor 52.7 | HTRA1 conf inactive
COc1ccc2nc(NN=C(C)c3ccccn3)cc(C)c2c1	HTRA1 inhibitor 55.4 (no result: pPAFAH FP inh) | HTRA1 conf 66.7
CC(NC(=O)CSc1ncccn1)c1ccc(Cl)cc1Cl (stereo not drawn)	none
CCCCCCCCCCCCCCCCn1cc[n+](CC(C)=O)c1	HTRA1 inhibitor 72.0 (no result: TCR-CD3 inh, SIAE primary, ABHD4 inh, pPAFAH FP inh) | HTRA1 conf 85.6
O=C(Nc1ccc(F)cc1)OCCN1CCCC12CCC(c1ccccc1)CC2 (stereo not drawn)	none (no result: TCR-CD3 inh, pPAFAH FP inh, HTRA1 inhibitor)
CCOc1ccccc1Oc1c(C)oc2c(CN3CCN(CCO)CC3)c(O)ccc2c1=O	none
CCc1nnn2c1Cn1c3ccccc3c(=O)n1[C@@H](C(C)C)C2	none (no result: TCR-CD3 inh, pPAFAH FP inh, HTRA1 inhibitor)
Cn1nnnc1N=N/C(=N/Nc1ccccc1)c1ccccc1	HTRA1 inhibitor 42.2 | HTRA1 conf inactive
O=C1CSC(=S)N1N=Cc1c[nH]c2ccc(Br)cc12	HTRA1 inhibitor 55.6 (no result: pPAFAH FP inh) | HTRA1 conf 59.9
CC[C@@]1(c2ccc(C)cc2)C(=O)N(C(=O)OC(C)C)N1C(=O)OC(C)C	none (no result: TCR-CD3 inh, pPAFAH FP inh, HTRA1 inhibitor)
Cc1ccc2nc(-c3ccc(NC(=O)CSc4nnc(-c5ccccc5)n4Cc4ccco4)cc3)sc2c1	none (no result: TCR-CD3 inh, pPAFAH FP inh, HTRA1 inhibitor)
Cc1cc(NC(c2ccc(Cl)cc2)c2ccc3cccnc3c2O)no1 (stereo not drawn)	HTRA1 inhibitor 48.5 | HTRA1 conf 50.7
CCOc1ccc(C(NC(=O)c2ccco2)c2ccc(OC)c(OC)c2)cc1 (stereo not drawn)	none
O=C(O)c1ccccc1NC(c1ccccc1)c1ccc2cccnc2c1O (stereo not drawn)	HTRA1 inhibitor 49.0 (no result: pPAFAH FP inh) | HTRA1 conf 67.5
CCOC(=O)Nc1ccc(C)cc1NC(=O)OCC	none
CCN(CC)CCn1c2ccccc2c(=O)c2c(O)ccc(O)c21	ABHD4 inh 32.9, HTRA1 inhibitor 54.6 (no result: pPAFAH FP inh) | HTRA1 conf 48.4
O=C1C=C(Nc2ccc(O)cc2)C(=O)c2ccccc21	HTRA1 inhibitor 37.4 | HTRA1 conf inactive
CN1CCN(Cc2cc(COCc3ccccc3)c3cccnc3c2O)CC1	HTRA1 inhibitor 50.4 | HTRA1 conf 86.8
CC[n+]1ccc(C)c2cc(P(=O)(c3ccccc3)c3ccccc3)ccc21	HTRA1 inhibitor 44.1 | HTRA1 conf inactive
CN(C)Cc1c(O)ccc2occ(C(=O)c3ccccc3)c12	none
CC(C)C(=O)NC(c1ccc(Cl)cc1Cl)c1ccc2cccnc2c1O (stereo not drawn)	pPAFAH FP inh 26.5, HTRA1 inhibitor 48.7 | HTRA1 conf 46.8
O=C(N[C@H]1C[C@@H]2O[C@@H](CO)CC[C@@H]2O[C@@H]1CCc1ccc(-c2cccnc2)cc1)c1cccc(F)c1	none (no result: TCR-CD3 inh, pPAFAH FP inh, HTRA1 inhibitor)
Cc1n[nH]c(C)c1S(=O)(=O)NC(C)Cc1ccccn1 (stereo not drawn)	none (no result: TCR-CD3 inh, pPAFAH FP inh, HTRA1 inhibitor)
CCCCN(C(C)=O)c1c(CC)nc2ccc(C(=O)NCCOc3ccc(OC)cc3)cn12	none (no result: pPAFAH FP inh, HTRA1 inhibitor)
COC(=O)CCCC1=CC2=CC(=O)C(C)(O)C(=O)C2=CO1 (stereo not drawn)	none (no result: TCR-CD3 inh, SIAE primary, ABHD4 inh, HTRA1 inhibitor)
COc1ccc(C(=O)Oc2cc(N)n(S(=O)(=O)c3ccc(C)cc3)n2)cc1	none
COc1cc(NC(C)CCc2ccccc2)cc(OC)c1OC (stereo not drawn)	HTRA1 inhibitor 39.5 | HTRA1 conf inactive
CCCCC1=CC2=CC(=O)C(C)(OC(=O)C3CCCC3)C(=O)C2=CO1 (stereo not drawn)	HTRA1 inhibitor 39.4 | HTRA1 conf 43.8
O=C1C(Cl)=C(N2CCCCC2)C(=O)C(Cl)=C1c1cnc(N2CCCCC2)s1	HTRA1 inhibitor 71.3 (no result: TCR-CD3 inh, SIAE primary, ABHD4 inh, pPAFAH FP inh) | HTRA1 conf inactive
CCc1ccc(CNc2ccc(O)cc2)cc1	HTRA1 inhibitor 72.6 (no result: TCR-CD3 inh, SIAE primary, ABHD4 inh) | HTRA1 conf 52.4
CCNC(=O)C[C@H]1CC[C@H]2[C@@H](COc3ccc(NC(=O)Nc4ccccc4)cc3C(=O)N2C)O1	none (no result: TCR-CD3 inh, pPAFAH FP inh, HTRA1 inhibitor)
CN(C)c1ccc(C=Cc2ccnc3c(O)cccc23)cc1	SIAE primary 22.6, HTRA1 inhibitor 63.0 (no result: pPAFAH FP inh) | HTRA1 conf 54.2
O=C1Nc2ccc(Br)cc2C12NNc1ccccc1O2 (stereo not drawn)	pPAFAH FP inh 29.4, HTRA1 inhibitor 49.1 | HTRA1 conf 61.6
CCNC(=O)C[C@@H]1C=C[C@@H](NS(=O)(=O)c2ccc(F)cc2)[C@@H](CO)O1	none (no result: pPAFAH FP inh, HTRA1 inhibitor)
CN(C)CCCNc1cc(C(C)(C)C)nc2c(-c3ccccc3)cnn12	HTRA1 inhibitor 36.5 | HTRA1 conf inactive
COC(=O)C1CN(Cc2ccc(Cl)cc2)CCS(=O)(=O)N1Cc1cn(Cc2ccc(OC)cc2)nn1 (stereo not drawn)	none (no result: TCR-CD3 inh, pPAFAH FP inh, HTRA1 inhibitor)
CCCCC(=O)NC(c1ccc(Cl)cc1Cl)c1ccc2cccnc2c1O (stereo not drawn)	HTRA1 inhibitor 47.8 (no result: pPAFAH FP inh) | HTRA1 conf 76.2
O=C(O)Cn1cc(CN2CCOCC2)c2ccccc21	none
CCOc1ccc(-n2c(SCC(=O)Nc3ccc(Oc4ccccc4)cc3)nnc2-c2ccncc2)cc1	none (no result: TCR-CD3 inh, pPAFAH FP inh, HTRA1 inhibitor)
COc1cccc2c1C(=N)c1c(O)c3c(c(O)c1C2=O)CC(O)(C(C)=O)CC3OC1CC(N)C(O)C(C)O1 (stereo not drawn)	HTRA1 inhibitor 41.2 (no result: TCR-CD3 inh, SIAE primary, ABHD4 inh, pPAFAH FP inh) | HTRA1 conf 42.6
O=C1CC(Nc2ccc(N3CCOCC3)cc2)C(=O)N1Cc1ccccc1 (stereo not drawn)	SIAE primary 18.4, ABHD4 inh 49.1, pPAFAH FP inh 34.1, HTRA1 inhibitor 49.1 | HTRA1 conf inactive
NC(=S)NN=Cc1nccc2c(C(F)(F)C(F)(F)C(F)(F)F)cccc12	HTRA1 inhibitor 68.5 (no result: pPAFAH FP inh) | HTRA1 conf 64.5
COc1ccccc1CNc1ccc(N2CCCCC2)cc1	pPAFAH FP inh 26.8, HTRA1 inhibitor 56.8 (no result: TCR-CD3 inh, SIAE primary, ABHD4 inh) | HTRA1 conf inactive
O=C(O)c1cc(S(=O)(=O)Nc2ccccc2Cc2ccccc2)ccc1Cl	none
COCc1nnc(NC(=O)CCCOc2ccccc2OC)s1	none
COc1cc(/C=C/C(=O)NCC(=O)N2CCC(N(C)CCN3CCOCC3)CC2)ccc1OC(C)C	HTRA1 inhibitor 37.5 | HTRA1 conf inactive
